Experimental data taken from PubChem BioAssay.
Active and inactive are the calls of the source.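 How the source made its calls, unless noted: active means visually confirmed hit in the image check and inhibition above 20%; inconclusive means visually confirmed hit but inhibition not above 20%; inactive means no visual hit in the image check.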

Experiments:
[1] = inhibitors of TNFa-induced NFkB p65 translocation, primary screen, imaging, HUVEC, MLSMR starter and 10KST1 sets (AID 438;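 active means inhibition above 20% together with a positive visual image hit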;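 further: compound added about 3h40 before a 20 min TNFalpha stimulation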;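 on inhibition: signal is the nuclear over cytoplasmic p65 intensity ratio per well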); conditions: HUVEC TNFa-induced p65 nuclear translocation; cell count: measured here: nuclei count (cytotoxicity indicator), at 2.08 µM; inhibition: at 2 µM, stronger effect = higher value, 0% TNFa-plus-vehicle, 100% no-TNFa wells
[2] = endothelial E-selectin expression blockers – imaging, HUVEC, immunofluorescence, MLSMR starter and 10KST1 sets, primary screen (AID 487); conditions: HUVEC TNFalpha-induced E-selectin immunofluorescence imaging, at 2 µM; inhibition: stronger effect = higher value; nuclei count: measured here: cell number, toxicity;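 on inhibition: signal is fraction of cell area covered by stained E-selectin grains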;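 on nuclei count: 100% = median nuclei count of all wells on the same plate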
[3] = Primary imaging screen for DUSP6 inhibitors that restore phospho-Erk in transfected HeLa cells, chemical complementation (AID 609;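 active means compounds giving at least 50% inhibition in the cell-based MKP-3 phosphatase rescue imaging test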;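 on inhibition: phospho-Erk level distribution per well compared with pooled transfected vehicle control wells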); conditions: HeLa MKP-3 transfected, phospho-Erk imaging KS statistic, at 10 µM, cells stimulated with TPA for 15 min
[4] = molecular target: Dual specificity protein phosphatase 6 (Homo sapiens) (UniProt Q16828); test: as above; conditions: HeLa MKP-3 transfected, phospho-Erk imaging KS statistic; at 10 µM; stronger effect = higher value; cells stimulated with TPA for 15 min
[5] = molecular target: Voltage-gated potassium channel subunit beta-2 (Rattus norvegicus) (UniProt P62483); test: inhibitors of rat Kvbeta2 reductase activity – biochemical, NADPH fluorescence, primary screen (AID 622;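 active means fluorescence slope higher than the sample average by over 3 SD, cut at about -0.22 in these data, passing the limit was not always enough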;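 further: slope of raw intensity against log time taken from 70 to 1610 s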); conditions: recombinant KvBeta, 4-cyanobenzaldehyde reduction, at 10 µM, stronger effect = higher value
[6] = molecular target: Voltage-gated potassium channel subunit beta-2 (Rattus norvegicus) (UniProt P62483); test: enhancers of rat Kvbeta2 NADPH turnover – biochemical, NADPH fluorescence, primary screen (AID 623;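 active means NADPH fluorescence slope more negative than the mean of all samples by about 3 SD, 99.7% confidence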;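 further: fluorescence intensity change per second fitted from 20 to 320 s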); conditions: Recombinant KvBeta, NADPH fluorescence decrease slope, 10 min; at 10 µM; stronger effect = lower value
[7] = molecular target: Muscarinic acetylcholine receptor M4 (Homo sapiens) (UniProt P08173); test: M4-linked GIRK flux change, two-sided – cell-based, HEK293 M4/GIRK, thallium flux, BTC-AM, M4 allosteric agonist project, primary screen (AID 625;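 active means fluorescence slope after compound addition differing from the mean of all tested samples at 99.7% confidence, mostly higher but some lower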;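 further: thallium influx through GIRK channels coupled to M4 in HEK293 cells with BTC-AM dye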); conditions: at 10 µM, actives lie on both sides
In short: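 Assay system: HEK293 cells with M4 receptor and GIRK channels / Controls: carbachol and DMSO controls / Schedule: 1 h dye loading, 2 min kinetic read / Technique: kinetic fluorescence with BTC-AM dye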

[8] = inhibitors of larval lipid processing in zebrafish, primary screen, whole organism, PED6 fluorescence, gall bladder and intestine (AID 686;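 active means a full or partial loss of lipid-probe fluorescence in the fish gall bladder, intestine or both, judged by eye; inactive means no fluorescence loss, or compound toxic to the fish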;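 further: larvae 5 to 7 days old with five fish per well; signal comes from phospholipase A2 cleavage of quenched PED6 carried via bile; overnight exposure to compound and PED6 before scoring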); conditions: Zebrafish larvae PED6 lipid processing, fluorescence scoring; screened at 20 µM (by protocol)
In short: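 Doses: 20 µM single dose. Test system: live zebrafish larvae aged 5-7 days, whole organism. Quantity: five larvae per well. Measured by: By-eye fluorescence microscopy. Reagent: ingested quenched lipid PED6 at 100 nM. Read-out: visual per-well fluorescence inhibition score. Times: overnight exposure of larvae to compound plus PED6.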

[9] = loss of swimming-algae plug formation – whole organism, Chlamydomonas reinhardtii, WT vs cilia-less mutant, absorbance, 96-well, primary screen (AID 463189;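 active means inhibition at or above 50% relative to wild type and mutant plate controls; inactive means inhibition below 50%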;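 further: 0% = wild type cc124 cells in DMSO and 100% = ciliumless bld1 mutant cells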); conditions: Chlamydomonas reinhardtii gravitaxis, OD600 absorbance, 2 days; at 10 µM; stronger effect = higher value
[10] = measured here: cell density z-score
[11] = measured here: nuclear c-Myc green intensity z-score
[12] = measured here: nuclear pErk red intensity z-score, stronger effect = higher value

Sequence of Dual specificity protein phosphatase 6 (Homo sapiens) (Q16828 whole entry, looked up): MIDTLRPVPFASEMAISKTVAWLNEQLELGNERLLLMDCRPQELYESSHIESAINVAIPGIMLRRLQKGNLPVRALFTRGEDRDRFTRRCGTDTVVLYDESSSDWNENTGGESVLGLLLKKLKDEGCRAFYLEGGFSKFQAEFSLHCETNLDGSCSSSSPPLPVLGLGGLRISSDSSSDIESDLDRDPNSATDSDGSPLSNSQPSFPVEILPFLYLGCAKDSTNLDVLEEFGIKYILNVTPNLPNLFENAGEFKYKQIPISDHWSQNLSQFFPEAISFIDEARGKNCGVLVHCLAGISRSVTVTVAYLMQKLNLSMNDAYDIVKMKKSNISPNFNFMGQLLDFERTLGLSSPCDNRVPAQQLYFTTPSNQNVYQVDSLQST
Sequence of Voltage-gated potassium channel subunit beta-2 (Rattus norvegicus) (P62483 whole entry, looked up): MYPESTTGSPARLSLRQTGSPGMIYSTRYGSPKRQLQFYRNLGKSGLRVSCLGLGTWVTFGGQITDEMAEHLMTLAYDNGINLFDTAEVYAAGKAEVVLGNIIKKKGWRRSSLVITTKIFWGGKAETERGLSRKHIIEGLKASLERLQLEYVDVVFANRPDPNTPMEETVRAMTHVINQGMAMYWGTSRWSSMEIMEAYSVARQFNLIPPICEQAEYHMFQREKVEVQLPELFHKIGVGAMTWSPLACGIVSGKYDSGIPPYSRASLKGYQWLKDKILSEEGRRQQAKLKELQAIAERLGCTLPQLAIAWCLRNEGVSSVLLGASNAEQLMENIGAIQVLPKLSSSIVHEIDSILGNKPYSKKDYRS
Sequence of Muscarinic acetylcholine receptor M4 (Homo sapiens) (P08173 whole entry, looked up): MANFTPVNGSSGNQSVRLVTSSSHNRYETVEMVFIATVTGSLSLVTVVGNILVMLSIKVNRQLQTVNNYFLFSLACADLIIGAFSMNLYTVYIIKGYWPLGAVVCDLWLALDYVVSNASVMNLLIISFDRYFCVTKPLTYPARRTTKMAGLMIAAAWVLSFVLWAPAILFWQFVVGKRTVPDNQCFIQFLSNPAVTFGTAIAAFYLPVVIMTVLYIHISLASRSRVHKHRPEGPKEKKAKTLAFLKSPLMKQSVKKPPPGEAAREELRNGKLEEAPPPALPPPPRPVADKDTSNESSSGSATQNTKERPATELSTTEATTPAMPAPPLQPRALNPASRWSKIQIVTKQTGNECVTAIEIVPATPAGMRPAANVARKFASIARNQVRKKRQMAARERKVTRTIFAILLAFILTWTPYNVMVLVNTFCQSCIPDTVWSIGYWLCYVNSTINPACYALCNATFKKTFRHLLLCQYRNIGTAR

SMILES	cell count [1]	inhibition [1]	inhibition [2]	nuclei count [2] [%]	z-score [3, 10]	z-score [3, 11]	z-score [3, 12]	inhibition [4]	fluorescence slope [5]	NADPH fluorescence slope [6]	fluorescence slope [7]	outcome [8]	inhibition [9]
CCc1nc(NCC2CCCO2)c(C#N)c2c1COC(C)(C)C2 (stereo unspecified)	550	-12.7% (inactive)	2% (inactive)	127	-0.137	-0.0587	0.863	1.9e-07% (inactive)	-0.316 (inactive)	-4e-05 (inactive)	0.00695 (inactive)	inactive	-12.9% (inactive)
CCOc1ccc(C2=Nn3c(nnc3-c3ccccc3OC)SC2)cc1	409	35.7% (active)	-453% (inactive)	82.2	-1.24	0.121	-0.702	4.25% (inactive)	-0.472 (inactive)	-1.9e-05 (inactive)	0.00485 (inactive)	inactive	-11.5% (inactive)
CCN(CC)c1nc(N2CCOCC2)c(C#N)c2c1CN(C)CC2	580	-9.1% (inactive)	-116% (inactive)	152	1.03	-1.51	0.0125	7.21% (inactive)	-0.43 (inactive)	-0.000217 (inactive)	0.00408 (inactive)	inactive	43.3% (inactive)
CN1CCN(Cc2c(O)c(Cl)cc3c(-c4ccccc4)cc(=O)oc23)CC1	601	-8.3% (inactive)	-38.4% (inactive)	108	-0.109	-0.251	-0.155	2.46% (inactive)	-0.232 (inactive)	-2.2e-05 (inactive)	0.00592 (inactive)	inactive	10.5% (inactive)
Cc1cccc(OCCN2CSC(=S)N(C)C2)c1	542	-14.5% (inactive)	-138% (inactive)	129	0.0536	-1.14	0.0169	9.42% (inactive)	-0.494 (inactive)	-7.6e-05 (inactive)	0.0046 (inactive)	inactive; toxic	45.3% (inactive)
Cn1cc(Cl)nc1C(O)c1ccccc1 (stereo unspecified)	629	-11% (inactive)	-61.5% (inactive)	174	0.432	-0.744	-0.497	-0.233% (inactive)	-0.481 (inactive)	-2.6e-05 (inactive)	0.00721 (inactive)	inactive	20.3% (inactive)
Cc1cc(OCC(=O)Nn2cnnc2)ccc1Br	529	-8.3% (inactive)	-72.3% (inactive)	119	0.551	0.431	0.858	-6.59% (inactive)	-0.433 (inactive)	-0.00012 (inactive)	0.00434 (inactive)	inactive	-9.18% (inactive)
Cc1ccc(C2/C(=C(\O)c3ccc4c(c3)OCCO4)C(=O)C(=O)N2CCCN(C)C)o1 (stereo unspecified)	360	-5.9% (inactive)	24.2% (inactive)	113	-1.73	0.575	-0.16	14% (inactive)	-0.474 (inactive)	-8.1e-06 (inactive)	0.00787 (inactive)	inactive	-17.7% (inactive)
CCCCn1c(=O)n(C)c(=O)c2c3c(sc21)COC(C)(C)C3	589	-5.2% (inactive)	-64.5% (inactive)	144	-0.346	-0.449	-0.806	1.63% (inactive)	-0.447 (inactive)	-1.3e-06 (inactive)	0.00382 (inactive)	inactive	43.8% (inactive)
CC1(C)Cc2nc(NCCN3CCOCC3)c(C#N)cc2CO1	586	-8.3% (inactive)	-133% (inactive)	149	0.143	0.853	0.307	-0.233% (inactive)	-0.486 (inactive)	-8.5e-05 (inactive)	0.00414 (inactive)	inactive	-7.98% (inactive)
Cn1ccnc1C(O)c1ccc(OCc2ccccc2)cc1 (stereo unspecified)	473	-1.1% (inactive)	-18.4% (inactive)	113	-3.29	1.73	-0.207	7.42% (inactive)	-0.487 (inactive)	-0.000123 (inactive)	0.00541 (inactive)	inactive	-11.2% (inactive)
O=C1NC(=O)C(c2cn(-c3ccccc3)nc2-c2ccc(F)cc2)N1 (stereo unspecified)	664	1.3% (inactive)	-12.6% (inactive)	115	0.135	-0.561	-0.862	3.49% (inactive)	-0.46 (inactive)	-5.3e-05 (inactive)	0.005 (inactive)	inactive	2.79% (inactive)
COc1cccc(CNc2ncc(Br)cc2Br)c1O	474	-5.4% (inactive)	-263% (inactive)	170	-1.34	0.935	2.04	-5.62% (inactive)	-0.439 (inactive)	-4.8e-05 (inactive)	0.0052 (inactive)	inactive	5.51% (inactive)
CCOC(=O)c1[nH]c2ccc(C)cc2c1N=CN(CC)CC	681	-16.8% (inactive)	-97.9% (inactive)	174	-1.2	1.5	0.686	3.97% (inactive)	-0.474 (inactive)	-7.5e-05 (inactive)	0.00485 (inactive)	inactive	-5% (inactive)
Cn1c(=O)c2c(nc(NCCCO)n2Cc2cccc(C(F)(F)F)c2)n(C)c1=O	652	-11.8% (inactive)	-70% (inactive)	95.4	-1.68	-0.0388	0.32	-5.95% (inactive)	-0.492 (inactive)	-6.8e-05 (inactive)	0.00722 (inactive)	inactive	-3.98% (inactive)
COc1ccc(C(=O)OC(C)CN2CCN(C)CC2)cc1OC (stereo unspecified)	386	2.6% (inactive)	-35.7% (inactive)	154	-1.91	0.605	1.37	-11% (inactive)	-0.446 (inactive)	-9.4e-05 (inactive)	0.00501 (inactive)	inactive	21.4% (inactive)
COc1ccccc1C1/C(=C(\O)c2ccc3c(c2)OCCO3)C(=O)C(=O)N1CCCN(C)C (stereo unspecified)	402	2.9% (inactive)	-18% (inactive)	134	1.75	-0.784	1.05	-4.78% (inactive)	-0.456 (inactive)	-7.9e-05 (inactive)	0.00501 (inactive)	inactive	12.8% (inactive)
Cc1cc(=O)oc(C)c1C(=O)NCC1CCCO1 (stereo unspecified)	606	9.1% (inactive)	-24.6% (inactive)	123	0.0605	0.0774	0.0396	5.35% (inactive)	-0.441 (inactive)	-4.3e-05 (inactive)	0.00527 (inactive)	inactive	5.07% (inactive)
CN1CCc2c(C#N)c(N3CCCCC3)nc(NCc3ccccc3)c2C1	577	-13.5% (inactive)	-93.5% (inactive)	143	0.729	-1.12	0.497	-2.09% (inactive)	-0.422 (inactive)	-6.7e-05 (inactive)	0.00359 (inactive)	inactive	7.09% (inactive)
CC(C)c1[nH]c(=O)c(C#N)c2c1CSC(C)(C)C2	507	-14% (inactive)	4% (inactive)	89.3	0.147	0.162	-0.0562	5.35% (inactive)	-0.428 (inactive)	3.3e-05 (inactive)	0.0036 (inactive)	inactive	14% (inactive)
COc1cccc(NC(=O)C2CC(=O)n3cnnc3S2)c1 (stereo unspecified)	518	-3.8% (inactive)	12.1% (inactive)	177	0.777	-1.1	-0.46	35.7% (inactive)	-0.339 (inactive)	-2.8e-05 (inactive)	0.00822 (inactive)	inactive	40.5% (inactive)
NC(=O)CSc1nnc2n(-c3ccccc3)c(=O)c3c4c(sc3n12)CCCCC4	376	-1.4% (inactive)	-45.3% (inactive)	193	-0.963	1.04	0.285	-2.59% (inactive)	-0.51 (inactive)	-0.000119 (inactive)	0.00448 (inactive)	inactive	7.56% (inactive)
CCn1c(SCC(=O)N2CCOCC2)nc2sc3c(c2c1=O)CCCC3	577	-9.8% (inactive)	-55% (inactive)	122	-0.0545	-0.0901	0.641	-8.59% (inactive)	-0.463 (inactive)	-0.000111 (inactive)	0.0048 (inactive)	inactive	13.7% (inactive)
COc1cccc(NC(=O)c2cc(C(=O)Nc3cccc(OC)c3)n(C)n2)c1	589	5.1% (inactive)	-73.5% (inactive)	108	-0.897	0.197	0.57	1.12% (inactive)	-0.504 (inactive)	-3.5e-05 (inactive)	0.00667 (inactive)	inactive	-5.34% (inactive)
Cc1cc(CC(=O)O)c(C)cc1CC(=O)O	590	-9.1% (inactive)	-39.7% (inactive)	146	-0.726	1.92	1.23	-7.67% (inactive)	-0.445 (inactive)	-0.000138 (inactive)	0.00496 (inactive)	inactive	-5.83% (inactive)
Clc1ccc(-n2ncc3c(NCc4ccco4)ncnc32)cc1	582	-17.4% (inactive)	19.7% (inactive)	154	0.502	-0.386	0.00112	19.4% (inactive)	-0.339 (inactive)	-2.6e-05 (inactive)	0.00727 (inactive)	inactive	45.5% (inactive)
O=C1NCC(COCC2CC=CCC2)O1 (stereo unspecified)	574	-4% (inactive)	50.9% (inactive)	136	0.151	-0.463	-0.815	19.4% (inactive)	-0.408 (inactive)	-2.8e-05 (inactive)	0.0053 (inactive)	inactive	41.8% (inactive)
